# T cruzi growth-1: T. cruzi proliferation inhibition | AID 624255 | inhibition, % at 8.34 µM | T. cruzi beta-gal in NIH3T3, GalScreen luminescence, 90 h | 5.9% of 77,000 active;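 active = mean inhibition above about 93%, with at least 55% of replicates each passing it, limit read from the data, passing the limit was not always enough; inconclusive = only one of those two conditions holds; inactive = neither condition holds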
# IDH1 mut inh: inhibitors of human IDH1 R132H; O75874; IDH1 R132H reductase, diaphorase/resazurin fluorescence, 60 min; inhibition, % at 10 µM; 0.18% of 70,000 active; in the data active = inhibition above about 34%; inconclusive = no clear call, values can overlap the other calls; inactive = below about 11%;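 also: 0% = DMSO and 100% = no enzyme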
# GASC1 inh: KDM4C (human) demethylase inhibition; Q9H3R0; GST-KDM4C 2-372, H3K9me3 peptide, LANCE TR-FRET; inhibition, % at 12.5 µM; 0.15% of 96,000 active;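 active = mean replicate inhibition above about 25%, with at least 55% of replicates also reaching it, limit read from the data, passing the limit was not always enough; inconclusive = only one of those two conditions met; inactive = neither condition met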
# Target sequence (Q9H3R0 2-372 limits assumed): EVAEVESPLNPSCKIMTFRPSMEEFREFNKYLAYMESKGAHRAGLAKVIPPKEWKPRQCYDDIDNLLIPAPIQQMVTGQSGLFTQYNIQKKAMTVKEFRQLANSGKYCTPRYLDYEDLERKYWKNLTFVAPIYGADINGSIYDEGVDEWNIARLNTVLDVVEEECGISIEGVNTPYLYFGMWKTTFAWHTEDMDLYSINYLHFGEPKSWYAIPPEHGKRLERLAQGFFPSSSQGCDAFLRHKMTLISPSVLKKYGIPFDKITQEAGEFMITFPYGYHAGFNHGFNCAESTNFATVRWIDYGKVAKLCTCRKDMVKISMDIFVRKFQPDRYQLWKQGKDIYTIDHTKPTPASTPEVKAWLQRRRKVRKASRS
#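 Test system – GST-tagged GASC-1 (JMJD2C) catalytic fragment, aa 2-372 · Medium – HEPES buffer, pH 7.5, plus ascorbate · Reagent – H3K9me3 peptide with Fe(II)/2OG · Compound – one test concentration per compound · Timing – 30 min reaction, 60 min detection, RT · Technique – TR-FRET with Eu antibody and ULight streptavidin, EDTA stop · Read-out basis – inhibition from TR-FRET ratio decrease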
# T cruzi growth-2: Trypanosoma cruzi proliferation inhibition; T. cruzi beta-gal in NIH3T3, GalScreen luminescence, 90 h; 72% of 5,600 active; inhibition, % at 8.35 µM; shares compounds with T cruzi growth-1;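 active = mean replicate inhibition above about 95% and at least 55% of replicates individually reaching it, limit read from the data; inconclusive = only one of the two criteria is met; inactive = neither criterion is met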
# T cruzi growth-3: blocks T. cruzi growth in NIH3T3 host cells; shares compounds with T cruzi growth-1; T. cruzi beta-gal in NIH3T3, GalScreen luminescence, 90 h; inhibition, % at 2.09 µM; 21% of 5,600 active; AID 651740;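 active = mean inhibition above about 95%, with at least 55% of replicates also reaching it, limit read from the data; inconclusive = meets just one of the two conditions; inactive = meets neither condition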;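 also: plate controls were neutral control median for no effect and positive control median for full effect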
# 3T3 cytotox: cytotoxicity in mouse NIH/3T3 fibroblasts | 14% of 5,600 active | shares compounds with T cruzi growth-1 | AID 651742 | NIH/3T3 viability, CellTiter-Glo ATP luminescence, 90 h | cytotoxicity (signal decrease), % at 8.35 µM;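 active = mean signal decrease across replicates above about 35% based on untreated-well scatter, with enough replicates individually passing, limit read from the data; inconclusive = no rule stated though some were filed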;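 also: 0% = median of neutral control wells and 100% = median of positive control wells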
# NIH3T3 tox 2: NIH/3T3 (mouse) viability loss; NIH/3T3 viability, CellTiter-Glo ATP luminescence, 90 h; 56% of 5,600 active; inhibition, % at 24.9 µM; shares compounds with T cruzi growth-1;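 active = mean loss of cell viability signal at or above a set limit, and enough replicates individually reaching it; inconclusive = meets only the mean limit or only the replicate share; inactive = meets neither condition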;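 also: 0% = median of neutral control wells and 100% = median of positive control wells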
# Active calls of the source: *; ? = inconclusive; / = no result given. Only a selection was taken, and hits are over-represented in it overall.
SMILES,T cruzi growth-1,IDH1 mut inh,GASC1 inh,T cruzi growth-2,T cruzi growth-3,3T3 cytotox,NIH3T3 tox 2
C[C@@H]1CCCCO[C@@H](CN(C)C(=O)Nc2ccccc2)[C@@H](C)CN([C@H](C)CO)C(=O)c2cc(NS(=O)(=O)c3cn(C)cn3)ccc2O1,9.3,4.8,-1.1,/,/,/,/
C[C@@H]1CCCCO[C@@H](CN(C)C(=O)Nc2cccc3ccccc23)[C@H](C)CN([C@@H](C)CO)C(=O)c2cc(NS(=O)(=O)c3ccc(F)cc3)ccc2O1,104.7*,/,-0.8,101.2*,66.1,7.4,2.6
CC(C)CC#Cc1ccc2c(c1)O[C@H](CN(C)C(=O)NC1CCCC1)[C@H](C)CN([C@@H](C)CO)S2(=O)=O,120.2*,4.1,-0.2,110.4*,79.0,19.6,80.9*
Cc1ccc(N(C(=O)COc2ccc(C)cc2C)C2C=CS(=O)(=O)C2)cc1 (stereo unspecified),/,-0.3,/,/,/,/,/
COc1cccc(S(=O)(=O)N[C@H]2CC[C@H](CCn3cc(-c4ccccn4)nn3)O[C@H]2CO)c1,17.8,-0.4,6.0,/,/,/,/
COc1ccc(S(=O)(=O)N[C@H]2CC[C@@H](CC(=O)N3CCc4ccccc4C3)O[C@H]2CO)cc1,46.4,0.3,2.6,/,/,/,/
O=C(CCN1C(=O)C2C3C=CC(C4CC34)C2C1=O)Nc1ccc(Br)cc1Cl (stereo unspecified),/,0.2,/,/,/,/,/
C[C@@H]1CN([C@@H](C)CO)C(=O)c2cc(NC(=O)Nc3ccc(F)cc3)ccc2O[C@@H]1CN(C)Cc1ccc(-c2ccccc2)cc1,93.8*,-1.4,-2.0,96.4*,87.2,57.4*,101.9*
O=C(N[C@@H]1CC[C@H](CC(=O)N2CCc3ccccc3C2)O[C@@H]1CO)C1CCC1,-0.8,0.2,1.5,/,/,/,/
CC(C)CC#Cc1ccc([C@H]2[C@H](CO)N3CCCCN(S(=O)(=O)Cc4ccccc4)C[C@@H]23)cc1,100.2*,/,-2.2,103.7*,91.6,23.7,106.6*
COc1cccc(C(=O)Nc2ccc3c(c2)C(=O)N(C)C[C@@H](OC)[C@H](C)CN(CCc2ccccc2)[C@@H](C)CO3)c1,92.5*,-0.5,-1.4,107.8*,82.8,28.3,7.6
O=C(Nc1ccccc1)N1CCCCN2[C@@H](CO)[C@H](c3ccc(Br)cc3)[C@@H]2C1,35.7,/,-0.8,/,/,/,/
CO[C@H](CN(C)C(=O)C1CC1)[C@H](C)CN(C(=O)Nc1ccc(C(F)(F)F)cc1)[C@H](C)CO,111.4*,-0.1,-2.0,34.6,-12.9,0.5,25.1*
O=C(O)CCCCCC(=O)N/N=C/c1ccc(F)cc1,/,0.2,/,/,/,/,/
COc1ccc(NC(=O)CSC2CC(=O)N(c3ccccc3C)C2=O)cc1 (stereo unspecified),/,-0.2,/,/,/,/,/
Cc1noc(C)c1NC(=O)Nc1ccc2c(c1)C(=O)N([C@H](C)CO)C[C@H](C)[C@@H](CN(C)S(=O)(=O)c1cn(C)cn1)OCCCC[C@H](C)O2,52.5,/,-0.1,/,/,/,/
CCCNC(=O)C[C@H]1CC[C@@H]2[C@@H](COc3ccc(NC(=O)NCCC)cc3C(=O)N2C)O1,/,/,-0.4,/,/,/,/
C[C@@H]1CN([C@H](C)CO)C(=O)c2cc(NC(=O)Nc3ccc4c(c3)OCO4)ccc2O[C@H]1CN(C)Cc1ccc(Oc2ccccc2)cc1,-77.2,/,0.5,/,/,/,/
Cc1noc(C)c1S(=O)(=O)N(C)C[C@@H]1Oc2ccc(NS(=O)(=O)c3ccc(Cl)cc3)cc2C(=O)N([C@@H](C)CO)C[C@@H]1C,44.9,1.5,?,/,/,/,/
C[C@H]1CCCCO[C@@H](CN(C)C(=O)Nc2ccccc2)[C@@H](C)CN([C@@H](C)CO)C(=O)c2cc(NC(=O)NC3CCCCC3)ccc2O1,97.8*,/,-0.4,?,13.8,-9.5,-14.4
C[C@@H]1CCCCO[C@H](CN(C)Cc2ccncc2)[C@H](C)CN([C@H](C)CO)C(=O)c2cc(NC(=O)C3CCCCC3)ccc2O1,22.3,/,-0.7,/,/,/,/
COc1ccc(-c2ccc([C@@H]3[C@@H](CO)N4CCCCN(C(=O)c5ccc6c(c5)OCO6)C[C@H]34)cc2)cc1,98.0*,/,-0.9,79.2,33.3,21.1,97.8*
Cc1ccc(-c2ccc3c(c2)O[C@H](CN(C)C(=O)Nc2ccccc2)[C@H](C)CN([C@H](C)CO)S3(=O)=O)cc1,/,-0.3,1.4,/,/,/,/
CC(C)N(CCC#N)S(=O)(=O)c1ccccc1[N+](=O)[O-],/,0.0,/,/,/,/,/
O=C(Cn1cnc2scc(-c3cccc([N+](=O)[O-])c3)c2c1=O)Nc1cccc(C(F)(F)F)c1,/,0.2,/,/,/,/,/
SMILES,T cruzi growth-1,IDH1 mut inh,GASC1 inh,T cruzi growth-2,T cruzi growth-3,3T3 cytotox,NIH3T3 tox 2
C[C@H]1CN([C@@H](C)CO)C(=O)c2ccccc2-c2ccccc2CO[C@H]1CN(C)C(=O)Nc1ccccc1,34.9,/,0.7,/,/,/,/
COCC(=O)N1CCCCN2[C@H](C1)[C@H](c1ccc(C#Cc3ccccc3)cc1)[C@@H]2CO,43.4,/,-0.3,/,/,/,/
C[C@H]1CN([C@@H](C)CO)S(=O)(=O)c2ccc(C#CCN(C)C)cc2O[C@@H]1CN(C)Cc1ccc2c(c1)OCO2,106.9*,0.5,6.2,107.0*,88.1,29.1,105.5*
COc1ccccc1-c1ccc([C@@H]2[C@@H](C#N)N(C(=O)C3CCC3)[C@@H]2CO)cc1,98.4*,/,-1.3,83.1,18.5,-2.7,1.1
Cc1noc(C)c1NC(=O)Nc1ccc2c(c1)C(=O)N([C@H](C)CO)C[C@@H](C)[C@H](CN(C)C(=O)Nc1ccc(C(F)(F)F)cc1)O2,31.5,0.3,2.9,/,/,/,/
CCCN(Cc1cc2cccc(C)c2[nH]c1=O)S(=O)(=O)c1ccccc1,/,-0.4,/,/,/,/,/
CC(C)NC(=O)N1[C@H](C#N)[C@@H](c2ccc(C#CC3CCCC3)cc2)[C@H]1CO,102.0*,-0.6,-1.2,101.6*,97.1*,6.0,36.7*
COCC(=O)N1CCCCN2[C@H](C1)[C@@H](c1ccc(C#Cc3ccccc3)cc1)[C@@H]2CO,59.0,/,1.2,/,/,/,/
Cc1cc(C)c(S(=O)(=O)NCC(=O)Nc2ccc(F)c(Cl)c2)c(C)c1,/,-0.9,/,/,/,/,/
C[C@@H]1CN([C@@H](C)CO)C(=O)c2cc(N(C)C)ccc2O[C@@H](C)CCCCO[C@@H]1CN(C)C(=O)NC1CCCCC1,103.4*,-2.7,14.0,11.4,-6.6,5.1,-19.1
C[C@H](CO)N1C[C@H](C)[C@@H](CN(C)C(=O)Nc2ccccc2)Oc2ccc(NS(=O)(=O)c3ccc(Cl)cc3)cc2CC1=O,7.9,-0.2,1.3,/,/,/,/
CC1(C)[C@H]2CC=C(/C=N\NC(=O)c3ccc(C(=O)NO)cc3)[C@@H]1C2,/,-0.3,/,/,/,/,/
